# CHRM5 agonist – CHRM5 agonism in calcium assay; P08912; CHO-K1 hM5 cells, Fluo-8 calcium fluorescence; 0% DMSO wells, 100% maximal acetylcholine response; activation, % at 3 µM; actives 0.19% (n = 360,000);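 active = activation above the run's mean over test compounds plus 3 SD, cut at about 23% in these data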;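 also: signal is peak over basal fluorescence ratio across the kinetic read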
# Target sequence (P08912 whole entry, looked up): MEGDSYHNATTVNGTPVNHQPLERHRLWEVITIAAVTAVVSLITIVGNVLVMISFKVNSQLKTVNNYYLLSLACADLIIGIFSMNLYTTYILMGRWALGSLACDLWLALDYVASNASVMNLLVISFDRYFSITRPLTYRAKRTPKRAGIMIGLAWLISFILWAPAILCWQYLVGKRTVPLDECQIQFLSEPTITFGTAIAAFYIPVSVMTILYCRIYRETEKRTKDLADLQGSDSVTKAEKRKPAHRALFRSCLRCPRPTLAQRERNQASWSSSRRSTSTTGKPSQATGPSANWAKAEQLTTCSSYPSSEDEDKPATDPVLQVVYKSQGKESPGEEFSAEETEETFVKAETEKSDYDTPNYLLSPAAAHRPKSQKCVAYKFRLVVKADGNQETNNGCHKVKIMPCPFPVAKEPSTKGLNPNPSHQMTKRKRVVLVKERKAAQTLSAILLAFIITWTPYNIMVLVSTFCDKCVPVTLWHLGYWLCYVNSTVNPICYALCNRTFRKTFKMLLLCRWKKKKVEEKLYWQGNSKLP
# M5 PAM – potentiates acetylcholine response at human M5 receptor; P08912; CHO-K1 hM5, Fluo-8 calcium, ACh EC20 PAM; 0% = ACh EC20, 100% = ACh EC100; activation, % at 3 µM; actives 0.3% (n = 360,000);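 active = activation above the run cutoff, the mean activation of all test compounds plus 3 SD, cut at about 18% in these data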
#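 system = human M5 receptor in CHO-K1 cells | reagent = EC20 acetylcholine as agonist stimulus | compound dosing = single-point, 3 µM nominal | incubation = Fluo-8 loading 80 min at 37 °C plus 30 min room temperature | detection = Fluo-8 calcium dye fluorescence, kinetic read | benchmarks = low control EC20 acetylcholine (0%), high control EC100 acetylcholine (100%)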
# CHRM4 agonist – agonists of human muscarinic M4 receptor (CHRM4); P08173; CHO-K1 hM4/Gqi5, Fluo-8 calcium fluorescence; vehicle 0%, full acetylcholine response 100%; activation, % at 3 µM; actives 0.14% (n = 360,000); AID 624127;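 active = activation above the run mean over all test wells plus 3 SD, cut at about 32% in these data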;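 also: peak over basal fluorescence ratio per well then scaled between controls; 0% = DMSO wells and 100% = acetylcholine at EC100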
# M4 antag – antagonists of human muscarinic M4 receptor (CHRM4) | P08173 | CHO-hM4 cells, ACh EC80, Fluo-8 calcium fluorescence | inhibition, % at 3 µM | actives 0.73% (n = 360,000);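 active = inhibition above its plate's cutoff, the mean inhibition of sample wells plus 3 SD, cut at about 27% in these data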;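 also: 0% = acetylcholine EC80 with DMSO and 100% = DMSO without agonist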
# CHRM4 PAM – positive allosteric modulators of human muscarinic M4 receptor; P08173; AID 624126; actives 0.4% (n = 360,000); CHO-K1 hM4/Gqi5, Fluo-8 calcium fluorescence, ACh EC20; 0% = ACh EC20, 100% = maximal ACh; activation, % at 3 µM;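 active = activation above its plate's cutoff, the mean activation of sample wells plus 3 SD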
# CHRM5 antagonist – antagonists of human muscarinic M5 receptor (CHRM5) | P08912 | CHO-hM5 cells, Fluo-8 calcium fluorescence, ACh EC80 | inhibition, % at 3 µM | actives 0.59% (n = 360,000);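 active = inhibition above a per-plate cutoff, the mean of that plate's test compounds plus 3 SD, cut at about 27% in these data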;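 also: 0% = acetylcholine EC80 with DMSO and 100% = DMSO without agonist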
# Active calls of the source: *. Hits are enriched below; roughly 1.8% of the tested compounds scored in any of these assays.
SMILES,CHRM5 agonist,M5 PAM,CHRM4 agonist,M4 antag,CHRM4 PAM,CHRM5 antagonist
O=S(=O)(/N=S1/CC=CCN1S(=O)(=O)c1ccccc1)c1ccccc1 (stereo not given),26*,3,22,16,-7,6
COc1ccc(C(O)(CCc2ccccc2)CCN2CCCCC2)cc1 (stereo not given),-11,-15,2,1,-14,16
CCCCC1CC2=C(C(=O)OC(C)(C)O2)C(c2ccc(Cl)cc2)O1 (stereo not given),-7,-15,-2,-19,-7,-4
COc1ccc(C(O)c2nc(-c3ccc(N(C)C)cc3)cs2)cc1 (stereo not given),13,-11,38*,9,-14,2
COc1cc([C@H]2Oc3c(OC)cc(CCCO[C@@H]4O[C@H](CO)[C@@H](O)[C@H](O)[C@H]4O)cc3[C@@H]2CO)ccc1O,2,1,1,-6,2,-2
Cc1cccc(NC(=O)CC2NC3CCCCC3NC2=O)c1 (stereo not given),-8,24*,0,8,1,-5
O=C(O)c1ccccc1NS(=O)(=O)c1ccc(NN=Cc2ccccc2F)c([N+](=O)[O-])c1,1,10,-1,-19,24*,-6
Cc1ccccc1CN1CCCC(C(=O)Nc2ccccc2Oc2cccnc2)C1 (stereo not given),-6,5,1,2,0,1
CC(=O)N1CCc2cc(NC(=O)C3(C)CCN3Cc3ccccc3Cl)ccc21 (stereo not given),-1,-5,7,5,-7,7
COc1cc(NC(=O)C2=C(N3CCOCC3)/C(=C\c3ccc(N(C)C)cc3)CCC2)cc(OC)c1OC,1,11,1,3,21*,-7
CCOC(=O)C1CCCN(C(=O)C2COc3ccccc3O2)C1 (stereo not given),2,0,1,-4,0,-2
CCCN1C(=O)c2cccc3c(N4CCCCC4)ccc(c23)C1=O,4,-3,2,2,-3,6
Cc1nccc(-c2sc(-c3cccs3)nc2C)n1,0,10,4,21,69*,-4
CC(C)(C)NC(=O)Nc1ccc(Br)cc1,1,-5,7,-13,4,-12
S=C(Nc1ccc(Cl)cc1)NC1CCCCC1,1,-11,8,1,-25,7
CC1CCCN(C(=O)CCNS(=O)(=O)c2ccc3c(c2)c(=O)n(C)c(=O)n3C)C1 (stereo not given),-1,7,1,-1,15*,-4
CCc1cccc(NC(=S)N(CCOC)C2CCN(C(C)=O)CC2)c1,1,2,2,6,-8,6
O=C(CSc1ccc(S(=O)(=O)N2CCOCC2)cn1)Nc1ccc(F)c(F)c1,8,-5,10,-2,-3,6
CCCS(=O)(=O)N1CCN(C(=O)c2ccco2)CC1,-6,19*,1,-3,20*,-5
CCCCn1c(=O)[nH]c2nc3cc(N)ccc3nc2c1=O,22,-11,57*,22,-24,16
Cc1nccc(-c2cccc(NC(=O)Nc3ccc(Cl)cc3)c2)n1,8,-30,20,9,-37,28*
Cc1ccc(Oc2ncccc2/C=N/OCc2ccc(Cl)cc2Cl)cc1,-1,2,0,-4,4,-6
COc1cccc(CNc2ccc(F)c([N+](=O)[O-])c2)c1O,1,-8,7,68*,-7,13
COc1cc(C(=O)N2CCC2(C)C(=O)O)cc(OC)c1OC (stereo not given),2,-5,1,-13,0,0
COc1ccccc1C(=O)NCCC(=O)NCc1cccs1,2,4,0,7,-3,-1
SMILES,CHRM5 agonist,M5 PAM,CHRM4 agonist,M4 antag,CHRM4 PAM,CHRM5 antagonist
CCN(c1ccccc1)S(=O)(=O)c1ccc2c(c1)CC(C)N2C(=O)C1CC1 (stereo not given),0,-9,16,8,-8,27*
O=c1[nH]c(C2CCN(S(=O)(=O)c3ccccc3)CC2)nc2c1nnn2Cc1ccc2c(c1)OCCO2,-6,5,-1,95*,-11,2
O=C(Cc1ccc(F)cc1)Nc1ccc(Cl)cn1,0,49*,5,17,15*,30*
CCCCN(C=O)c1c(CC)nc2c(OCc3ccccc3C)cccn12,-2,-5,1,0,1,3
COc1ccc(S(=O)(=O)NCC2CCCN(C(=O)CCC(F)(F)F)C2)cc1 (stereo not given),14,39*,0,-7,-6,11
COC(=O)CCC(=O)Nc1ccc(S(=O)(=O)N2CCCCCC2)cc1,-1,19*,1,-15,21,-7
CC(C)C1S/C(=N/N=C/c2ccco2)NC1=O (stereo not given),2,-4,2,30*,2,5
O=C(Cc1ccccc1)NCC(=O)Nc1cccc(Cl)c1,-1,-5,2,-12,4,10
Cc1onc(-c2ccccc2)c1C(=O)NC(=S)NNC(=O)c1ccccc1O,20,-17,44*,2,-13,-1
Cc1ccc2nc3n(c(=O)c2c1)-c1cc2ccccc2cc1C(=O)NC3CC(C)C (stereo not given),1,4,0,-2,1,-6
CCC(C)Sc1ccc(-c2nc3ccccn3c2NCc2ccccc2)cc1OC (stereo not given),0,-28,14,29*,-6,16
COC(=O)Cc1ccc(OC2(C)CCN(Cc3ccccc3OC(F)F)C2)cc1 (stereo not given),-4,-10,0,55*,-11,4
Cc1ccc(NC(=O)CCNC(=O)c2ccccc2Cl)nc1,-2,-1,1,3,-3,-2
CCOC(=O)/C(=C/C=C1\Sc2cc(C)c(C)cc2N1CC)C(C)=O,12,0,24,11,-4,11
O=C(O)c1cc(-c2cccs2)[nH]n1,-2,3,2,-4,28*,-4
CCCCCCCCCC1(CC(=O)OCC)SCCN1C(N)=O (stereo not given),2,0,5,-11,-1,0

# Compound activity from PubChem BioAssay.
